Screening results from PubChem BioAssay.
MC4R antagonist = blocks human MC4R cAMP signaling; 360,000 compounds, 0.48% hits; MC4R-expressing cells, MTII-stimulated cAMP, LANCE TR-FRET; P32245; inhibition, % at 6.5 µM;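 active = inhibition above its plate's cutoff, the mean of tested wells on that plate plus 3 SD, cut at about 29% in these data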;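 note: 0% = Melanotan II alone and 100% = Melanotan II plus saturating MCL0020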
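Material: human MC4R-expressing U2OS cells. Probe or stimulus: Melanotan II challenge. Dosing: 6.5 µM single dose. Times: 30-min compound, 1-h challenge, 1-h detection, room temperature. Technique: TR-FRET with Eu-cAMP and labeled anti-cAMP, 671 nm. Replication: singlicate.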
MIN6 prolif = MIN6 beta-cell proliferation induction | MIN6 cells proliferation, ATPlite luminescence, 48 h; cells starved in 0.2% serum; 100% = growth in 10% serum | proliferation, % at 10 µM | 330,000 compounds, 0.29% hits | AID 2380;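 active = compounds whose signal lies at least 3.5 SD above the mean of all wells on their plate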;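 note: 0% = DMSO-treated cells in low-serum medium and 100% = 10% serum control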
TMEM16A inh = blocks the mouse calcium-activated chloride channel TMEM16A | HEK293 TMEM16A/YFP iodide influx fluorescence, ionomycin | normalized B-score (activity score, 25-100; higher = stronger inhibition) at 10 µM | 310,000 compounds, 1.2% hits | AID 588511;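 active = ratio plate-corrected score three or more library SD toward inhibition, starting fluorescence score within five deviations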;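 note: score derived from kinetic fluorescence span divided by baseline fluorescence per well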
Target sequence (Q8BHY3 whole entry, looked up): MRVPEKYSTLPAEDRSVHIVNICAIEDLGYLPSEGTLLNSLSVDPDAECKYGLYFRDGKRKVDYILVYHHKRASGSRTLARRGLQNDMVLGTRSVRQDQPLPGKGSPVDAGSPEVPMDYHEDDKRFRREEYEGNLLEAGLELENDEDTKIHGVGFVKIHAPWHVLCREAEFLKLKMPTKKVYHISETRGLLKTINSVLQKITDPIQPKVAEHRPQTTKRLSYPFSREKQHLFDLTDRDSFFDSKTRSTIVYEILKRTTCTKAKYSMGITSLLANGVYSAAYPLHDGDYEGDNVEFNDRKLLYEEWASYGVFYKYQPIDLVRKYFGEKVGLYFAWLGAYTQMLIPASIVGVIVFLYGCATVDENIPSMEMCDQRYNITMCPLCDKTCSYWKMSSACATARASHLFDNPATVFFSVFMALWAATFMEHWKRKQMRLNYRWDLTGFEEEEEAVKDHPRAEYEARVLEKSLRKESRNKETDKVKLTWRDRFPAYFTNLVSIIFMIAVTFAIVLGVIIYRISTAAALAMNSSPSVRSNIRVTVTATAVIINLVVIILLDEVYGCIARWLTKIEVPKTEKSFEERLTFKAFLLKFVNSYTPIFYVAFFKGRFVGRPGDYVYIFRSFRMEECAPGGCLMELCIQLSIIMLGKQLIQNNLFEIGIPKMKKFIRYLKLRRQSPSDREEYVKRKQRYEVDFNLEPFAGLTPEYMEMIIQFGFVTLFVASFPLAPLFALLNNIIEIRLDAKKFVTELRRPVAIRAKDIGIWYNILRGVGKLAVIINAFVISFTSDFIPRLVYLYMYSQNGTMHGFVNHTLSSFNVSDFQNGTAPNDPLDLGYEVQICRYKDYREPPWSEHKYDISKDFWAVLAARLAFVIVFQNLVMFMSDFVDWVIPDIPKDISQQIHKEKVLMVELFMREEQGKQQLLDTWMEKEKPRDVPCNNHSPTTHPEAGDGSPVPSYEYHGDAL
TMEM16A act = activates or potentiates the mouse TMEM16A chloride channel. Q8BHY3. HEK293 TMEM16A/YFP-H148Q/I152L, iodide quench fluorescence; active compounds read low. B-score at 10 µM. 340,000 compounds, 0.3% hits. AID 623877;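 active = fluorescence-ratio B-score plate-corrected deviation score at least 3 library SD below zero, with starting fluorescence score within 5 deviations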;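 note: channel opened by trigger with iodide after compound preincubation; score built on the fluorescence ratio of max minus min over baseline; more negative score means more quench and so TMEM16A activation or potentiation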
MC4R ag barr = agonists of human melanocortin 4 receptor (MC4R) beta-arrestin; P32245; U2OS MC4R beta-arrestin complementation, luminescence; percent of melanotan II response, DMSO zero; AID 540308; 360,000 compounds, 0.98% hits; activation, % at 8.9 µM;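 active = activation above a per-plate cutoff, the mean activation of sample wells on that plate plus 3 SD, cut at about 8% in these data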
HTR2A ag = activates the mouse 5-HT2A serotonin receptor; AID 624169; P35363; 360,000 compounds, 0.66% hits; CHO-K1 mHTR2A beta-arrestin complementation, luminescence; percent of 30 µM serotonin response; activation, % at 7.6 µM;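 active = activation above a run cutoff, the mean activation of all tested compounds plus 3 SD, cut at about 14% in these data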;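 note: 0% = plate median of compound wells and 100% = 30 µM serotonin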
U2OS cAMP counter = counter-screen for MC4R antagonists: nonselective cAMP signaling inhibitors. shares compounds with MC4R antagonist. parental U2OS, forskolin cAMP, LANCE TR-FRET. inhibition, % at 6.5 µM. 1,600 compounds, 26% hits;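 active = mean inhibition over triplicates above the low-control well mean plus 3 SD, set per campaign, cut at about 13% in these data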;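 note: signal is single emission at 671 nm which falls as cellular cAMP rises; 0% = forskolin-stimulated wells and 100% = buffer without forskolin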
MC4R antag conf = human MC4R cAMP antagonism confirmation; shares compounds with MC4R antagonist; MC4R-expressing cells, MTII-stimulated cAMP, TR-FRET; inhibition, % at 6.5 µM; 1,600 compounds, 27% hits; in the data active = inhibition above about 29%;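 note: 0% = agonist stimulated wells alone and 100% = agonist stimulated wells plus saturating reference antagonist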
* hit, by the source's call; i = inactive; · = no result shown. Most compounds without a hit are left out; they make up all but 3.4% or so of the library.

SMILES	MC4R antagonist	MIN6 prolif	TMEM16A inh	TMEM16A act	MC4R ag barr	HTR2A ag	U2OS cAMP counter	MC4R antag conf
CCOC(=O)C(=O)Nc1cccc(C(=O)OCC)c1	29*	0	i	i	0	0	1	2
COc1ccc(S(=O)(=O)NNC(=O)C(=O)NNc2ccccn2)cc1	31*	-1	i	i	1	-1	2	-18
COc1ccc(N(CC(=O)Nc2ccc(C)cc2)S(=O)(=O)c2c(C)noc2C)cc1	0	-3	i	i	5	9	·	·
CC1(Cc2ccc(Cl)s2)C(=O)Nc2c(Cl)ccc(Cl)c21 (centres undefined)	3	·	·	·	2	8	·	·
CCn1c(C)nc2cc(C(=O)N/N=C(\C)c3ccc(OC)cc3O)ccc21	34*	·	·	i	1	-3	4	1
Cc1cc(C)nc(SCC(=O)c2ccc(F)cc2)n1	11	-3	i	i	-1	5	·	·
Cc1cccc(NC(=O)COC(=O)CC2CCCC2)c1C	7	-5	·	i	0	6	·	·
CN(C)CCCN1c2ccccc2CCc2ccc(Cl)cc21	2	-8	i	i	3	-5	·	·
Cc1cccc(C)c1NC(=O)CCCSc1nnc(N)s1	33*	3	i	i	0	1	-1	-7
CCCc1nnc(NC(=O)c2nc(S(=O)(=O)Cc3ccc(C)cc3)ncc2Cl)s1	52*	-7	i	i	-5	-1	22*	36*
COCCn1c(SC(C)C(=O)Nc2ncc(Cl)cc2Cl)nc2ccccc21 (centres undefined)	-7	-1	i	i	0	2	·	·
NC[C@H](Cc1ccccc1)NCCCCC1CCCCC1	6	-4	·	i	2	0	·	·
CC(=O)NC(CC(=O)OCC(=O)c1c(N)n(C)c(=O)n(C)c1=O)c1ccccc1 (centres undefined)	30*	0	i	i	-2	0	7	5
Cc1ccc(S(=O)(=O)N2CCC(C(=O)OC3CCOC3=O)CC2)cc1C (centres undefined)	40*	2	i	i	-4	-3	19*	41*
O=C1CCCN1CCC(=O)N1CCCC(CO)(Cc2ccccc2)C1 (centres undefined)	12	-1	i	i	0	2	·	·
CNc1nc(OCCNC(=O)Nc2ccccc2)nc(N2CCOCC2)n1	6	-2	i	i	-1	5	·	·
COc1ccc(N2CCN(C(=O)NCc3ccc(OC)c(Cl)c3)CC2)cc1	31*	0	i	i	2	0	-1	8
Brc1cc(-c2ccccc2)nc(-c2ccccc2)n1	36*	-6	i	i	-2	-2	18*	36*
CCCNC(=O)C1(C)CCN(Cc2cc(-c3ccccc3)on2)C1 (centres undefined)	7	·	·	·	-3	-9	·	·
CC(C)CCn1nc(C(=O)Nc2nc3c(s2)CCCC3)c2ccccc2c1=O	33*	-5	i	i	4	0	-1	14
COc1cccc(C(CNc2ccc(S(=O)(=O)N3CCN(C)CC3)cc2[N+](=O)[O-])N(C)C)c1 (centres undefined)	10	-2	·	i	-3	-5	·	·
CC(=O)Nc1ccc(NC(=O)c2nc(S(=O)(=O)Cc3cccc(C)c3)ncc2Cl)cc1	43*	-7	i	i	-6	-2	14*	28
O=C(Nc1nc(=O)n(C(=O)C2CC2)s1)c1ccccc1	30*	-4	i	i	1	-2	1	-2
CCOCc1nc(N)nc(N)c1-c1cccc(Cl)c1	31*	·	·	·	-1	-3	-1	0
O=[N+]([O-])c1cc(-c2csc(NCCc3nc4cc(Cl)c(Cl)cc4n3CCCO)n2)ccc1Cl	33*	-8	i	i	-2	-3	16*	20
SMILES	MC4R antagonist	MIN6 prolif	TMEM16A inh	TMEM16A act	MC4R ag barr	HTR2A ag	U2OS cAMP counter	MC4R antag conf
COc1cc(CN2CCCC(N3CCN(c4ccc(F)cc4)CC3)C2)ccc1F (centres undefined)	30*	2	i	i	1	-13	0	5
COc1ccccc1NC(=O)c1nc(S(=O)(=O)Cc2ccccc2)ncc1Cl	5	-8	i	i	-7	0	·	·
CCOC(=O)C1=C(CSc2nc(-c3ccccc3)ccc2C#N)OC(N)=C(C#N)C1c1cccnc1 (centres undefined)	22	-4	i	i	-1	-7	·	·
CCCN(CC(=O)Nc1ccccc1C)C(=O)CCN1C(=O)c2cccc([N+](=O)[O-])c2C1=O	30*	2	i	i	-3	0	21*	33*
O=C(O)c1ccc2nc(-c3ccco3)c(-c3ccco3)nc2c1	-13	0	·	i	-3	-3	·	·
O=C(CCC(=O)N(CC(=O)NC1CCCCC1)Cc1cccs1)Nc1ccccn1	0	-2	i	i	-2	1	·	·
CN(Cc1ccccc1)c1nc(N)nc(Cl)c1C=O	34*	-4	i	i	-1	-7	17*	8
C#CCOCCOCCOCCNc1nc(N2CCN(C(=O)CCCCCCCCCCNC(=O)[C@H]([C@@H](C)CC)n3cc(CCCCN=C(N)N)nn3)CC2)nc(N2CCN(C(=O)CCCCCCCCCCNC(=O)[C@@H]([C@H](C)O)n3cc(C)nn3)CC2)n1	38*	-6	25*	-25*	-1	1	19*	55*
O=C(CCN1CCN(C(=O)c2ccco2)CC1)Nc1ccc(F)cc1	9	-4	i	i	-2	-2	·	·
CSCCC(NC(=O)c1ccc([N+](=O)[O-])cc1Cl)C(=O)OCC(=O)NCCCc1ccccc1 (centres undefined)	37*	-3	i	i	7	-3	16*	37*
CC(=O)NS(=O)(=O)c1ccc(N=c2ssc3c2-c2cc(C)c(C)cc2NC3(C)C)cc1	31*	-2	i	i	-2	1	3	16
CC(=O)Nc1ccc(S(=O)(=O)N[C@@H](C)C(=O)OCC(=O)c2ccc(Br)s2)cc1	34*	·	·	·	-2	-1	33*	55*
CC(Oc1ccccc1)c1nnc(SCC(=O)NC2CC2)n1C (centres undefined)	-1	-1	i	i	1	4	·	·
CN1CCc2c(sc3c2C(=O)NC(c2cccs2)N3)C1 (centres undefined)	-15	-3	i	i	-1	2	·	·
